Values belong to the compound of their own block, whether it stands above or below them. Activity calls are given as the source filed them. The calls are words filed in the database; no cut-off is given here.
Columns and labels:
[1] = Inhibition of chymotrypsin-like activity of human 20S proteasome in Molt4 cells; format: cell-based; details: molt-4
Outline: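 Intact human leukemia Molt-4 cells were given the cell-permeable fluorogenic chymotrypsin-like substrate MeOSuc-FLF-AFC, so the read-out also reflects inhibitor cell permeability. Potency is reported as EC50.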

[2] = Inhibition of bovine alpha chymotrypsin; set-up: species or system Bos taurus
[3] = Inhibition of chymotrypsin-like activity of human erythrocyte 20S proteasome
Outline: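 Isolated 20S proteasome purified from human erythrocytes was tested in a fluorimetric kinetic assay of chymotrypsin-like activity. Potency is reported as IC50.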

A2780 = test: Cytotoxicity against human A2780 cells; format: functional, cell-based
Outline: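 Antiproliferative activity was measured in A2780 ovarian carcinoma cells with a standard colorimetric assay of cell proliferation and viability. Results are expressed as IC50.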

[4] = Oral bioavailability in CD1 mouse at 4 mg/kg; format: ADME, organism-based; details: in vivo
Outline: (§1)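 Single-dose pharmacokinetics after iv or oral administration in female Sprague–Dawley rats and in CD-1 mice; plasma exposure (AUC0–∞) used to derive steady-state volume of distribution, clearance, terminal half-life and absolute oral bioavailability.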

[5] = molecular target: Coagulation factor X (Homo sapiens) (UniProt P00742); test: Inhibition of human factor 10a at 10 uM
[6] = Half life in CD1 mouse at 0.8 mg/kg, iv; format: ADME, organism-based; set-up: dose 0.8 mg/kg, route intravenous; details: in vivo
Outline: (§2)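 Female Sprague–Dawley rats and CD-1 mice each received a single iv or oral (po) dose. Terminal half-life and systemic clearance were estimated from plasma exposure over time, alongside AUC0→∞, Vss and absolute oral bioavailability.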

[7] = molecular target: Tissue-type plasminogen activator (Homo sapiens) (UniProt P00750); test: Inhibition of human TPA at 10 uM
Cathepsin G = Cathepsin G (Homo sapiens, UniProt P08311); test: Inhibition of human cathepsin G
[8] = Metabolic stability in mouse liver microsomes; format: ADME, Microsome
[9] = molecular target: Plasma kallikrein (Homo sapiens) (UniProt P03952); test: Inhibition of human plasma kallikrein at 10 uM
Sus scrofa [10] = species: Sus scrofa; test: Inhibition of pig pancreatic elastase 1 at 10 uM
[11] = molecular target: Plasminogen (Homo sapiens) (UniProt P00747); test: Inhibition of human plasmin at 10 uM
Homo sapiens [12] = species: Homo sapiens; test: Inhibition of human tryptase at 10 uM
Homo sapiens [13] = species: Homo sapiens; test: Inhibition of human chymotrypsin at 10 uM
[14] = molecular target: Endothelin-converting enzyme 1 (Homo sapiens) (UniProt P42892); test: Inhibition of human ECE1 at 10 uM
[15] = Protein binding in rat plasma; format: ADME, cell-free; details: read-out: PPB (converted)
Caspase-3 (Homo sapiens) = Caspase-3 (Homo sapiens) (UniProt P42574); test: Inhibition of human caspase 3 at 10 uM
[16] = Metabolic stability in human liver microsomes; format: ADME, Microsome
[17] = molecular target: Pro-cathepsin H (Homo sapiens) (UniProt P09668); test: Inhibition of human cathepsin H at 10 uM
Caspase-7 (Homo sapiens) = Caspase-7 (Homo sapiens) (UniProt P55210); test: Inhibition of human caspase 7 at 10 uM
[18] = molecular target: Cathepsin Z (Homo sapiens) (UniProt Q9UBR2); test: Inhibition of human cathepsin Z at 10 uM
[19] = molecular target: Prothrombin (Homo sapiens) (UniProt P00734); test: Inhibition of human thrombin at 10 uM
[20] = AUC (0 to infinity) in CD1 mouse at 4 mg/kg, po; format: ADME, organism-based; set-up: time infinity, dose 4 mg/kg, route oral; details: plasma
Caspase-8 (Homo sapiens) = Caspase-8 (Homo sapiens) (UniProt Q14790); test: Inhibition of human caspase 8 at 10 uM
[21] = molecular target: Neutrophil elastase (Homo sapiens) (UniProt P08246); test: Inhibition of human neutrophil elastase 2 at 10 uM
[22] = AUC (0 to infinity) in CD1 mouse at 0.8 mg/kg, iv; format: ADME, organism-based; set-up: time infinity, dose 0.8 mg/kg, route intravenous; details: plasma
Outline: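 CD-1 mice received a single dose by the iv or oral route. AUC from 0 to infinity was reported with terminal half-life, Vss, clearance and absolute oral bioavailability.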

Caspase-2 (Homo sapiens) = Caspase-2 (Homo sapiens) (UniProt P42575); test: Inhibition of human caspase 2 at 10 uM
[23] = molecular target: Neutrophil collagenase (Homo sapiens) (UniProt P22894); test: Inhibition of human MMP8 at 10 uM
[24] = Half life in CD1 mouse at 4 mg/kg, po; format: ADME, organism-based; set-up: dose 4 mg/kg, route oral; details: in vivo; outline: as §2
[25] = molecular target: Dipeptidyl peptidase 4 (Homo sapiens) (UniProt P27487); test: Inhibition of human DPP4 at 10 uM
[26] = molecular target: Coagulation factor VII (Homo sapiens) (UniProt P08709); test: Inhibition of human factor 7a at 10 uM
[27] = molecular target: Protease (Human immunodeficiency virus 1) (UniProt Q9YQ12); test: Inhibition of HIV1 protease at 10 uM
Caspase-9 (Homo sapiens) = Caspase-9 (Homo sapiens) (UniProt P55211); test: Inhibition of human caspase 9 at 10 uM
[28] = molecular target: Procathepsin L (Homo sapiens) (UniProt P07711); test: Inhibition of human cathepsin L at 10 uM
Renin (Homo sapiens) = Renin (Homo sapiens) (UniProt P00797); test: Inhibition of human renin at 10 uM
[29] = molecular target: Matrilysin (Homo sapiens) (UniProt P09237); test: Inhibition of human MMP7 at 10 uM
[30] = Inhibition of bacterial prolyl oligopeptidase at 10 uM
[31] = molecular target: Calpain-1 catalytic subunit (Homo sapiens) (UniProt P07384); test: Inhibition of human calpain 1 at 10 uM
[32] = molecular target: Cathepsin E (Homo sapiens) (UniProt P14091); test: Inhibition of human cathepsin E at 10 uM
Trypsin (Homo sapiens) = Trypsin (Homo sapiens) (UniProt P07477+P07478+P35030); test: Inhibition of human trypsin at 10 uM; format: protein assay
[33] = Volume of distribution at steady state in CD1 mouse at 0.8 mg/kg, iv; format: ADME, organism-based; set-up: dose 0.8 mg/kg, route intravenous; details: in vivo, read-out: Vdss; outline: as §1
[34] = Inhibition of human chymotrypsin
Outline: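 Cross-reactivity was tested against human pancreas α-chymotrypsin using a fluorogenic specific substrate. Results are expressed as IC50.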

[35] = molecular target: Cathepsin S (Homo sapiens) (UniProt P25774); test: Inhibition of human cathepsin S at 10 uM
[36] = molecular target: Cathepsin D (Homo sapiens) (UniProt P07339); test: Inhibition of human cathepsin D at 10 uM
Caspase-1 (Homo sapiens) = Caspase-1 (Homo sapiens) (UniProt P29466); test: Inhibition of human caspase 1 at 10 uM
[37] = molecular target: Disintegrin and metalloproteinase domain-containing protein 17 (Homo sapiens) (UniProt P78536); test: Inhibition of human TACE at 10 uM
[38] = Clearance in CD1 mouse at 0.8 mg/kg, iv; format: ADME, organism-based; set-up: dose 0.8 mg/kg, route intravenous; details: in vivo; outline: as §2
Chymase (Homo sapiens) = Chymase (Homo sapiens) (UniProt P23946); test: Inhibition of human chymase at 10 uM
[39] = molecular target: Macrophage metalloelastase (Homo sapiens) (UniProt P39900); test: Inhibition of human MMP12 at 10 uM
Chymase = Chymase (Homo sapiens, UniProt P23946); test: Inhibition of human chymase
[40] = Protein binding in mouse plasma; format: ADME, cell-free; details: read-out: PPB (converted)
[41] = molecular target: Cathepsin G (Homo sapiens) (UniProt P08311); test: Inhibition of human cathepsin G at 10 uM
Mus musculus = test: Inhibition of 20S proteasome beta5beta1 subunit binding in human RPMI 8226 cells xenografted mouse; format: functional, organism-based
[42] = molecular target: Stromelysin-1 (Homo sapiens) (UniProt P08254); test: Inhibition of human MMP3 at 10 uM
[43] = molecular target: Neprilysin (Homo sapiens) (UniProt P08473); test: Inhibition of human NEP at 10 uM
[44] = Protein binding in dog plasma; format: ADME, cell-free, Canis lupus familiaris; details: read-out: PPB (converted)
[45] = molecular target: 72 kDa type IV collagenase (Homo sapiens) (UniProt P08253); test: Inhibition of human MMP2 at 10 uM
Sus scrofa [46] = species: Sus scrofa; test: Inhibition of pig pepsin at 10 uM
[47] = Metabolic stability in dog liver microsomes; format: ADME, Canis lupus familiaris, Microsome
[48] = molecular target: Interstitial collagenase (Homo sapiens) (UniProt P03956); test: Inhibition of human MMP1 at 10 uM
[49] = molecular target: Dipeptidyl peptidase 1 (Bos taurus) (UniProt Q3ZCJ8); test: Inhibition of bovine cathepsin C at 10 uM
[50] = Metabolic stability in rat liver microsomes; format: ADME, Microsome

Pro-cathepsin H (Homo sapiens), sequence (P09668 116-335 limits assumed, other chains not shown): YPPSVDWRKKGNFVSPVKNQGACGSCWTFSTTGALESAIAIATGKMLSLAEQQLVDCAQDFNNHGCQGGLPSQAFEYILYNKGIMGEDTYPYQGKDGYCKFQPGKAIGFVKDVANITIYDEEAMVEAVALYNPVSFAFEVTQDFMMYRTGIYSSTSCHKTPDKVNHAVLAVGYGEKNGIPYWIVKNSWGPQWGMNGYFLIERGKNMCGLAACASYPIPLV
Caspase-3 (Homo sapiens), sequence (P42574 29-175 limits assumed): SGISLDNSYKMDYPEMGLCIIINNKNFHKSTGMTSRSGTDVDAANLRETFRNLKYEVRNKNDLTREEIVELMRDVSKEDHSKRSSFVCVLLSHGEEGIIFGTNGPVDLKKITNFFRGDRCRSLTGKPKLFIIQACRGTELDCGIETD
Caspase-3 (Homo sapiens), sequence (P42574 176-277 limits assumed): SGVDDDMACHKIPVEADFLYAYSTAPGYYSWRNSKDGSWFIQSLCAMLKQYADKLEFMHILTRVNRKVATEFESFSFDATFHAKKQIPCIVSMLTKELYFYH
Caspase-1 (Homo sapiens), sequence (P29466 120-297 limits assumed): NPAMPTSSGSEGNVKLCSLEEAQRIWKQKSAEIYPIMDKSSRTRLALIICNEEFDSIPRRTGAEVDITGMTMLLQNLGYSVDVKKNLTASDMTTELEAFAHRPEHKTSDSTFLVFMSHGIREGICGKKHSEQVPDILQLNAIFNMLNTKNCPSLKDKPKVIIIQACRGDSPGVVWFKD
Caspase-1 (Homo sapiens), sequence (P29466 317-404 limits assumed): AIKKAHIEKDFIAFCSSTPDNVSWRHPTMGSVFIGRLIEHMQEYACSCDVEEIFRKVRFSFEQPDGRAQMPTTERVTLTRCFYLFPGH
Interstitial collagenase (Homo sapiens), sequence (P03956 whole entry): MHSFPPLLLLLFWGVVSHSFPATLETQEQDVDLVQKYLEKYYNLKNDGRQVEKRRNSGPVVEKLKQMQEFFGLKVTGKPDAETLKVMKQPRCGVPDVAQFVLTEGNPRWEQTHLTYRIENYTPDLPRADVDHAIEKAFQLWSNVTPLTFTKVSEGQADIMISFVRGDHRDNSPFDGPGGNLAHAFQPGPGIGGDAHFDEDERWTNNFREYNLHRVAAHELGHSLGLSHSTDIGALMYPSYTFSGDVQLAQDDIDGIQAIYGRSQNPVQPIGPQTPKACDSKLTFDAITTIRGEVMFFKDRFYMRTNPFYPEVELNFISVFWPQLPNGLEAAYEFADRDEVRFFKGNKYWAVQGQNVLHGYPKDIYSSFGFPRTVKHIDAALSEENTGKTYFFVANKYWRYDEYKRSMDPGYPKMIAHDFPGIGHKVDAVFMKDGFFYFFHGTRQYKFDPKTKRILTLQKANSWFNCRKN
Caspase-2 (Homo sapiens), sequence (P42575 170-325 limits assumed): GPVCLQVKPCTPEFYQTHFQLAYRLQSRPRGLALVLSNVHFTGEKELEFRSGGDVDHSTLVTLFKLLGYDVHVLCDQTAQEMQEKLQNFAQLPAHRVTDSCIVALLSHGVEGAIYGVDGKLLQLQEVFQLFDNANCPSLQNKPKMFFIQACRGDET
Caspase-2 (Homo sapiens), sequence (P42575 334-452 limits assumed): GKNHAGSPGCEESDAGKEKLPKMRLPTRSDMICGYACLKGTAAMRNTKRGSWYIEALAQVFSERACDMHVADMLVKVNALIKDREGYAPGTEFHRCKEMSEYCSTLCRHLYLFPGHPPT
Caspase-7 (Homo sapiens), sequence (P55210 24-198 limits assumed): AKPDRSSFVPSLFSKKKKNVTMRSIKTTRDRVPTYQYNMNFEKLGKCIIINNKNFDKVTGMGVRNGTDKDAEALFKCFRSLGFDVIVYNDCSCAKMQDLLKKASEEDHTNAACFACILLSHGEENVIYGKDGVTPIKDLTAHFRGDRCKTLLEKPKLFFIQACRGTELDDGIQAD
Caspase-7 (Homo sapiens), sequence (P55210 207-303 limits assumed): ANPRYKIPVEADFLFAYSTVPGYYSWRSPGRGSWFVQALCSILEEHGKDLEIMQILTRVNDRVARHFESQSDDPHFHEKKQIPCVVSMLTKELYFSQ
Disintegrin and metalloproteinase domain-containing protein 17 (Homo sapiens), sequence (P78536 whole entry, the tested form may be a part): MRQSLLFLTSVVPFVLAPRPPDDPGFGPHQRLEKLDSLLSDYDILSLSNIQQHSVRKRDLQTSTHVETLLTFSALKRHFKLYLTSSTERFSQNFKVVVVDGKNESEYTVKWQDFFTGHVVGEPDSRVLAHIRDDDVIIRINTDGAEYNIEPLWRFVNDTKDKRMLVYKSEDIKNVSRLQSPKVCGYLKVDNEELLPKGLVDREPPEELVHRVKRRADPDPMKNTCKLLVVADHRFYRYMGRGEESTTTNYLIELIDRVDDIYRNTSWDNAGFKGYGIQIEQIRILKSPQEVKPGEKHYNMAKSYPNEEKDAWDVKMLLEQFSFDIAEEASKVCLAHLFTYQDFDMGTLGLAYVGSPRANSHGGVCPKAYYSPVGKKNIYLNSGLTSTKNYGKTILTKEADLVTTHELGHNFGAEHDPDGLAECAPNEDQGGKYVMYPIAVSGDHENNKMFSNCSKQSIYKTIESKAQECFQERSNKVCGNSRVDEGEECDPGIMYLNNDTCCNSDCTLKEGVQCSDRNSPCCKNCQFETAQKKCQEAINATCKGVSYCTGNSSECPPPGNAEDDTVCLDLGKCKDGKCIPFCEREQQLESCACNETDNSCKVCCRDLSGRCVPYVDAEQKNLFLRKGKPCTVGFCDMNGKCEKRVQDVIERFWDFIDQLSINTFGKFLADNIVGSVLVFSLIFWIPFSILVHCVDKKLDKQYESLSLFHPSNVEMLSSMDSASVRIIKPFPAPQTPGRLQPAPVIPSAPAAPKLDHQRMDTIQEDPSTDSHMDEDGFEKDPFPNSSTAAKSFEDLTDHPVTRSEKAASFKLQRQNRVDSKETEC
Coagulation factor VII (Homo sapiens), sequence (P08709 61-212 limits assumed): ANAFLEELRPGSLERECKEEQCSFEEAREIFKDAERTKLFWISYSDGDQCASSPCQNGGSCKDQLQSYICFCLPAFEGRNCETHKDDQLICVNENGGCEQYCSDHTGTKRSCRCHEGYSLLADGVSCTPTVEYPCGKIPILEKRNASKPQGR
Coagulation factor VII (Homo sapiens), sequence (P08709 213-466 limits assumed): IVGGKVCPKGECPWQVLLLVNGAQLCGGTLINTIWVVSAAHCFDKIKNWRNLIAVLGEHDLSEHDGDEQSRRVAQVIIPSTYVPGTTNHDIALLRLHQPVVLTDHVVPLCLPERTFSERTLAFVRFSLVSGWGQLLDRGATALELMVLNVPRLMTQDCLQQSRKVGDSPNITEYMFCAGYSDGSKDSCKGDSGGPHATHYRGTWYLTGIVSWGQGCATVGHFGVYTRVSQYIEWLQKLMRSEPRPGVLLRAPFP
Plasma kallikrein (Homo sapiens), sequence (P03952 20-390 limits assumed): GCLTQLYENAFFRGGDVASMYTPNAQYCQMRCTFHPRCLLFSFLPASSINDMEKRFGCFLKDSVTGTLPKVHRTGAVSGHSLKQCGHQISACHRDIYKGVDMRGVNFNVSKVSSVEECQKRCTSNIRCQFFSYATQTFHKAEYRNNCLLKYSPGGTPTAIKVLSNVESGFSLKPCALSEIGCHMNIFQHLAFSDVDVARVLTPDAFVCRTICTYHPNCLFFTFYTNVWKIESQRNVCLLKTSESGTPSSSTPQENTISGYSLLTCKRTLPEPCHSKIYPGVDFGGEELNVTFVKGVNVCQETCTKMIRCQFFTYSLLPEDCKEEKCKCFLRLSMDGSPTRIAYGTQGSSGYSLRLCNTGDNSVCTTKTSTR
Plasma kallikrein (Homo sapiens), sequence (P03952 391-638 limits assumed): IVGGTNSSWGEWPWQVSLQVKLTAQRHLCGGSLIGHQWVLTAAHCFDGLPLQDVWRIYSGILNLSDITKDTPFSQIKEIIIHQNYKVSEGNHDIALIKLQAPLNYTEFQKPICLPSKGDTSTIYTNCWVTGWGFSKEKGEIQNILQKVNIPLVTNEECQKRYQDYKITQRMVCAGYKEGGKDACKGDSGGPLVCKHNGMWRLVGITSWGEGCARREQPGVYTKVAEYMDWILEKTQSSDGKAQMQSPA
Stromelysin-1 (Homo sapiens), sequence (P08254 100-477 limits assumed): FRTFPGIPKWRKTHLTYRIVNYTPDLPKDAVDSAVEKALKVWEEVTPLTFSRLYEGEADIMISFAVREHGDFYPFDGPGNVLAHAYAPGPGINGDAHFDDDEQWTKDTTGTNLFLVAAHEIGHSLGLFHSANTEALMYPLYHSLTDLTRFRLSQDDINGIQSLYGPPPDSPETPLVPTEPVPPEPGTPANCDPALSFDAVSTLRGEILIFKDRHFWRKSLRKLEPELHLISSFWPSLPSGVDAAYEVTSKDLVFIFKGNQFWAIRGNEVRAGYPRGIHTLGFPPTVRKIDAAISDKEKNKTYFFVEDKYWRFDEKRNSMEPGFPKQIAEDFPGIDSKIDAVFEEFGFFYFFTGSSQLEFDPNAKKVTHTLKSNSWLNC
Dipeptidyl peptidase 1 (Bos taurus), sequence (Q3ZCJ8 25-134 limits assumed): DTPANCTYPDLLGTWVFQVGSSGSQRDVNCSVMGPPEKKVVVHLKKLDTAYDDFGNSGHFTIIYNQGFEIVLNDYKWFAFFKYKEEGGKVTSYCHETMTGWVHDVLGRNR
Dipeptidyl peptidase 1 (Bos taurus), sequence (Q3ZCJ8 231-394 limits assumed): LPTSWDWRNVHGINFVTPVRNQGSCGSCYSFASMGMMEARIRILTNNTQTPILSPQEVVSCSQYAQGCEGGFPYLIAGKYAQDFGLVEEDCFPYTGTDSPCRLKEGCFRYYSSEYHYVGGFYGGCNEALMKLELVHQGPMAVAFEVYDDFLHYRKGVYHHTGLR
Dipeptidyl peptidase 1 (Bos taurus), sequence (Q3ZCJ8 395-463 limits assumed): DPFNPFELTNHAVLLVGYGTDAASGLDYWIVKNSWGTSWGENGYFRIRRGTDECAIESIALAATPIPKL
Chymase (Homo sapiens), sequence (P23946 whole entry): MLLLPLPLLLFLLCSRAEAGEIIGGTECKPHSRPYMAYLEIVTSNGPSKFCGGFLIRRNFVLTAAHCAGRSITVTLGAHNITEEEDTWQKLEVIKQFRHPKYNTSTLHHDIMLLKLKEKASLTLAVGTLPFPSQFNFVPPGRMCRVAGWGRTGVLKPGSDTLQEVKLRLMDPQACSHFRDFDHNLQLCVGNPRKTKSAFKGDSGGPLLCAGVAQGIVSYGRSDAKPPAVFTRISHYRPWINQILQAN
Protease (Human immunodeficiency virus 1), sequence (Q9YQ12 as listed by the source): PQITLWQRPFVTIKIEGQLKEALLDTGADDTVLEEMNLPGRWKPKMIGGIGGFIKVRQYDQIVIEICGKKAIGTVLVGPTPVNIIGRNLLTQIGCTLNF

Structure (SMILES): CC(C)C[C@H](NC(=O)[C@@H](NC(=O)c1ccc2ccccc2n1)[C@@H](C)O)B(O)O
- EC50 [1]: 32 nM
- IC50 [2]: 1300 nM
- IC50 [3]: 6.8 nM
- IC50 (A2780): 20.9 nM

Structure (SMILES): CC(C)C[C@H](NC(=O)[C@@H](NC(=O)c1cnccn1)[C@@H](C)O)B(O)O
- EC50 [1]: 1350 nM
- IC50 [3]: 42 nM

Structure (SMILES): CC(C)C[C@H](NC(=O)[C@H](Cc1ccccc1)NC(=O)c1cnccn1)B(O)O [BORTEZOMIB]
- bioavailability [4]: 11%
- EC50 [1]: 21 nM
- inhibition [5]: 4%
- half-life [6]: 98 h
- inhibition [7]: 1%
- IC50 [2]: 500 nM
- IC50 (Cathepsin G): 520 nM
- half-life [8]: 21 min
- inhibition [9]: 6%
- inhibition (Sus scrofa [10]): -1%
- inhibition [11]: 22%
- inhibition (Homo sapiens [12]): 0%
- inhibition (Homo sapiens [13]): 86%
- inhibition [14]: 26%
- fraction unbound [15]: 0.069
- inhibition (Caspase-3 (Homo sapiens)): 2%
- half-life [16]: 37 min
- inhibition [17]: 8%
- inhibition (Caspase-7 (Homo sapiens)): 1%
- inhibition [18]: 27%
- inhibition [19]: 2%
- AUC(0-inf) [20]: 499 ng·h/mL
- inhibition (Caspase-8 (Homo sapiens)): -4%
- inhibition [21]: 27%
- AUC(0-inf) [22]: 927 ng·h/mL
- inhibition (Caspase-2 (Homo sapiens)): 1%
- inhibition [23]: 3%
- half-life [24]: 70 h
- inhibition [25]: 1%
- inhibition [26]: 4%
- inhibition [27]: -2%
- inhibition (Caspase-9 (Homo sapiens)): 0%
- inhibition [28]: 50%
- inhibition (Renin (Homo sapiens)): -1%
- inhibition [29]: -6%
- inhibition [30]: 9%
- inhibition [31]: 0%
- inhibition [32]: -3%
- inhibition (Trypsin (Homo sapiens)): -1%
- Vd [33]: 102 L/kg
- IC50 [34]: 1220 nM
- inhibition [35]: 48%
- inhibition [36]: -1%
- inhibition (Caspase-1 (Homo sapiens)): 0%
- inhibition [37]: 2%
- clearance [38]: 14.3 mL/min/kg
- inhibition (Chymase (Homo sapiens)): 95%
- inhibition [39]: -7%
- IC50 (Chymase): 1190 nM
- fraction unbound [40]: 0.049
- inhibition [41]: 96%
- IC50 [3]: 3.8 nM
- Activity (Mus musculus): inactive
- inhibition [42]: -1%
- inhibition [43]: 9%
- fraction unbound [44]: 0.058
- inhibition [45]: -1%
- inhibition (Sus scrofa [46]): 8%
- IC50 (A2780): 1.7 nM
- half-life [47]: > 40 min
- inhibition [48]: 6%
- inhibition [49]: 5%
- half-life [50]: 16 min

Structure (SMILES): CC(C)C[C@H](NC(=O)[C@@H](NC(=O)c1ccc2ccccc2c1)[C@@H](C)O)B(O)O
- EC50 [1]: 27 nM
- IC50 [2]: 500 nM
- IC50 [3]: 1.6 nM
- IC50 (A2780): 5.3 nM

Structure (SMILES): CC(C)C[C@H](NC(=O)[C@@H](NC(=O)c1ccc(-c2ccccc2)cc1)[C@@H](C)O)B(O)O
- EC50 [1]: 21 nM
- IC50 [2]: 600 nM
- IC50 [3]: 0.9 nM
- IC50 (A2780): 4.9 nM

Second part, led by results:

- EC50 [1]: 27 nM
- IC50 [2]: 280 nM
- IC50 [3]: 2.3 nM
Structure (SMILES): CC(C)C[C@H](NC(=O)[C@@H](NC(=O)c1cncc(-c2ccccc2)n1)[C@@H](C)O)B(O)O
- IC50 (A2780): 9.8 nM

- EC50 [1]: 16 nM
- IC50 [2]: 590 nM
- IC50 [3]: 4.6 nM
Structure (SMILES): CC(C)C[C@H](NC(=O)[C@@H](NC(=O)c1csc(-c2ccccc2)n1)[C@@H](C)O)B(O)O
- IC50 (A2780): 28 nM

- EC50 [1]: 16.9 nM
- IC50 [2]: 900 nM
- IC50 [3]: 0.8 nM
Structure (SMILES): CC(C)C[C@H](NC(=O)[C@@H](NC(=O)c1cccc(-c2ccccc2)c1)[C@@H](C)O)B(O)O
- IC50 (A2780): 4.8 nM

- EC50 [1]: 13000 nM
- IC50 [2]: 460 nM
- IC50 [3]: 8.8 nM
Structure (SMILES): CC(C)C[C@H](NC(=O)[C@@H](NC(=O)c1ncccc1-c1ccccc1)[C@@H](C)O)B(O)O

- EC50 [1]: 18.6 nM
- IC50 [2]: 290 nM
- IC50 [3]: 2 nM
Structure (SMILES): CC(C)C[C@H](NC(=O)[C@@H](NC(=O)c1cc(-c2ccccc2)ccn1)[C@@H](C)O)B(O)O
- IC50 (A2780): 5.1 nM

- EC50 [1]: 21 nM
- IC50 [2]: 270 nM
- IC50 [3]: 1.8 nM
Structure (SMILES): CC(C)C[C@H](NC(=O)[C@@H](NC(=O)c1cnc(-c2ccccc2)cn1)[C@@H](C)O)B(O)O
- IC50 (A2780): 8.2 nM
